Experimental data gathered from unrelated publications.
Target: Mitogen-activated protein kinase 8 (MAPK8, Homo sapiens, UniProt P45983)

COCCOc1nc(-c2ccc(Cl)nc2)nc2c1CN(C(=O)c1ncn3ccccc13)CC2 — remaining binding (cell-free assay; competition with immobilised ligand; 0.1 µM): 100%
O=C(Nc1c[nH]nc1C(=O)NC1CCNCC1)c1cc(F)cc(F)c1 — remaining binding (binding; competition with immobilised ligand; 1 µM): 65%
N#Cc1ccccc1CSc1nnc2c(n1)[nH]c1ccccc12 — remaining binding (binding; competition with immobilised ligand; 10 µM): 96%
F[C@@H]1CCN(c2nccc(-c3cnn4ncccc34)n2)C1 — remaining binding (binding; 1 µM): 89%
Cc1c(NC(=O)c2cc(C(N)=O)nc3cc(F)ccc23)c(C(F)(F)F)nn1Cc1ccc(C(C)(C)C)cc1 — remaining binding (cell-free assay; competition with immobilised ligand; 1 µM): 100%
O=C(NCCCN1CCOCC1)c1ccc(Nc2ncc(Cl)c(-c3ccc(Cl)s3)n2)cc1 — remaining binding (binding; competition with immobilised ligand; 1 µM): 2.5%
COc1cnc(Nc2cccc(S(N)(=O)=O)c2)nc1N1CCN(c2ccccc2)C(=O)C1 — remaining binding (binding; competition with immobilised ligand; 1 µM): 76%
O=C(c1ccc(Nc2nccc(-c3cc4ccccc4s3)n2)cc1)N1CCC(N2CCCC2)CC1 — remaining binding (binding; competition with immobilised ligand; 1 µM): 2.4%
O=c1nc(-c2ccccn2)sc2ccccc12 — remaining binding (binding; competition with immobilised ligand; 1 µM): 100%
N[C@@H]1CCN(c2nccc(-c3cnn4ncccc34)n2)C1 — remaining binding (binding; 1 µM): 27%
COc1cnc(Nc2cccc(S(N)(=O)=O)c2)nc1N1CCN(c2ccccc2)CC1 — remaining binding (binding; competition with immobilised ligand; 1 µM): 87%
O=C(c1ccc(Nc2ncc(Cl)c(-c3ccc(Cl)s3)n2)cc1)N1CCC(N2CCCC2)CC1 — remaining binding (binding; competition with immobilised ligand; 1 µM): 0.3%
CN(CCCC(F)(F)F)c1nccc(-c2cnn3ncccc23)n1 — remaining binding (binding; competition with immobilised ligand; 1 µM): 100%
CS(=O)(=O)N1CCCC(NC(=O)[C@H](CCC2CCCCC2)NC(=O)c2ccc(CNc3ncnc4c3nnn4-c3ccccc3)cc2)C1 (stereo partly drawn) — remaining binding (cell-free assay; competition with immobilised ligand; 0.1 µM): 85%
CN(C)c1nccc(-c2cnn3ncccc23)n1 — remaining binding (binding; competition with immobilised ligand; 1 µM): 100%
CC(C)(C)c1ccc(-c2nc(CBr)nn2-c2cccc(O)c2)cc1 — remaining binding (cell-free assay; competition with immobilised ligand; 10 µM): 73%
C[C@@H]1CN(c2ccc3ncc(-c4ccc5[nH]nc(C6CC6)c5c4)n3n2)C[C@H](C)O1 — remaining binding (binding; competition with immobilised ligand; 50 nM): 80%
Cn1nc(C(=O)NCc2ccc(C(=O)O)cc2)cc1-c1ccc2[nH]ccc2c1 — remaining binding (cell-free assay; competition with immobilised ligand; 0.1 µM): 88%
CC1CCCN1c1nccc(-c2cnn3ncccc23)n1 (stereo not drawn) — remaining binding (binding; competition with immobilised ligand; 1 µM): 94%
C[C@H](c1ccnc(Nc2nc3ccc(-c4cc(N(C)C)ncn4)cc3[nH]2)c1)N1CCN(C(=O)CC(F)(F)F)CC1 — remaining binding (cell-free assay; competition with immobilised ligand; 0.1 µM): 98%
COc1ccnn2ncc(-c3ccnc(N(C)C)n3)c12 — remaining binding (binding; 1 µM): 75%
CC(=O)N1CCC(c2ccc(C(=O)NC(=N)N)cc2C(F)(F)F)CC1 — remaining binding (cell-free assay; competition with immobilised ligand; 1 µM): 73%
C[C@@H]1CCN(c2nccc(-c3cnn4ncccc34)n2)C1 — remaining binding (binding; competition with immobilised ligand; 1 µM): 23%
c1cncc(-c2cccc(Nc3nccc(NC4CCCCC4)n3)c2)c1 — remaining binding (binding; competition with immobilised ligand; 10 µM): 24%
